ABHD4 inh: ABHD4 inhibitors, primary screen, biochemical, fluorescence polarization, mouse. (Lyso)-N-acylphosphatidylethanolamine lipase (Mus musculus), Q8VD66. purified mABHD4, FP-Rh probe fluorescence polarization. inhibition, % at 8.92 µM. 370,000 compounds, 0.54% hits. AID 720543, 2013;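 active means inhibition exceeding the mean over every tested compound plus 3 SD, cut at about 30% in these data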
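Test system: mABHD4 protein | Buffer or medium: HEPES pH 7.0 buffer, 150 mM NaCl, 0.01% Pluronic F-127 | Probe or stimulus: FP-Rh fluorescent activity-based probe, added after compound pre-incubation | Timing: Pre-incubation 45 min, probe exposure 60 min, at 25 °C | Technique: Fluorescence polarization, excitation 525 nm, emission 598 nm, BODIPY TMR filters | Repeats: Single well per compound (singlicate)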
HTRA1 inhibitor: HTRA1 serine protease inhibitors, primary screen, biochemical, fluorescence polarization, HTS; inhibition, % at 5.96 µM; Q92743; recombinant HTRA1, FP-rhodamine activity-based probe; 340,000 compounds, 0.5% hits; in the data active means inhibition above about 36%
PRMT1 FP inh: PRMT1 methyltransferase inhibitors, primary screen, biochemical, fluorescence polarization; inhibition, % at 2.79 µM; recombinant PRMT1, activity-based probe fluorescence polarization; 370,000 compounds, 1.3% hits;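 active means inhibition above about 21% made by adding two undisclosed values, limit read from the data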
Target sequence (Q99873 whole entry, looked up): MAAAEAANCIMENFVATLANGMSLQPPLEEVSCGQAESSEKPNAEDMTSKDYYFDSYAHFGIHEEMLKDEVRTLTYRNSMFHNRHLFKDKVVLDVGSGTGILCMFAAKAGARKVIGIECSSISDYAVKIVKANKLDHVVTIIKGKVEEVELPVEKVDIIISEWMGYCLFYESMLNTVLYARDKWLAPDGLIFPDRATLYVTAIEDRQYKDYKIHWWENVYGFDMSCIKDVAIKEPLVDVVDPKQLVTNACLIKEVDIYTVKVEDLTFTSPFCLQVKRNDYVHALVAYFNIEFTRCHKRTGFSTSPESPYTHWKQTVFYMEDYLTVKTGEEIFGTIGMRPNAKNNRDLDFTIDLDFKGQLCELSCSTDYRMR
SIAE inh: human SIAE inhibitors, primary screen, biochemical, fluorescence polarization, FP-Rh probe, 1536-well HTS; SIAE FP-Rh probe binding; AID 1053197, 2014; Sialate O-acetylesterase (Homo sapiens), Q9HAT2; inhibition, % at 9.66 µM; 370,000 compounds, 0.69% hits;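 active means inhibition above a cutoff: mean of compounds within the control limits plus 3 SD of those, cut at about 17% in these data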
TCR CD3 inh: inhibitors of human TCR-CD3 interaction, primary screen, biochemical, fluorescence, TAMRA-labeled TCR probe | inhibition, % at 9.4 µM | 360,000 compounds, 0.37% hits; in the data active means inhibition above about 19%;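 further: recombinant mutant TCR 2C K166C tagged with TAMRA read by polarization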
PRMT1 confirm: PRMT1 methyltransferase inhibitors, confirmation, biochemical, fluorescence polarization, triplicate. shares compounds with PRMT1 FP inh. recombinant His-PRMT1, activity-based probe fluorescence polarization. inhibition, % at 2.79 µM. 3,300 compounds, 42% hits;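 active means mean inhibition across replicates above the hit cutoff derived for the earlier primary screen, cut at about 22% in these data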
Numbers stand for hits. Most compounds without a hit are left out; they make up all but 2.5% or so of the library.

For O=C(NC1CCCCC1)C(c1ccc(C(F)(F)F)cc1)n1c(=O)c(-c2ccco2)nc2ccccc21 (stereo not given) the results were ABHD4 inh inactive, PRMT1 FP inh 29, SIAE inh inactive, TCR CD3 inh inactive and PRMT1 confirm inactive.
`CC(C)(C)c1csc(NC(=O)CSc2nc3ccccc3c(=O)[nH]2)n1` gave ABHD4 inh inactive, HTRA1 inhibitor inactive, PRMT1 FP inh inactive, SIAE inh inactive and TCR CD3 inh inactive.
`Cc1cc(NC(=O)CCCC(=O)Nc2ccc(F)cc2)no1` gave ABHD4 inh inactive, HTRA1 inhibitor inactive, PRMT1 FP inh inactive, SIAE inh inactive and TCR CD3 inh inactive.
For CC(=O)NCCc1nc2cc(NC(=O)c3ccc([N+](=O)[O-])cc3)ccc2n1C the results were ABHD4 inh inactive, HTRA1 inhibitor inactive, PRMT1 FP inh inactive, SIAE inh inactive and TCR CD3 inh inactive.
For Oc1ccc(CNc2cccnc2)c2cccnc12 the results were ABHD4 inh inactive, PRMT1 FP inh 39.3, SIAE inh inactive and PRMT1 confirm 34.3.
For S=C1NC2=C(CCC/C2=C\c2ccccc2)C(c2ccccc2)N1 (stereo not given) the results were ABHD4 inh inactive, HTRA1 inhibitor inactive, PRMT1 FP inh 43, SIAE inh inactive, TCR CD3 inh inactive and PRMT1 confirm 32.
COc1cc2c(cc1OC)CN(C1CC(=O)N(c3c(C)cccc3C)C1=O)CC2 (stereo not given) was read as ABHD4 inh inactive, HTRA1 inhibitor inactive, PRMT1 FP inh 32, SIAE inh inactive, TCR CD3 inh inactive and PRMT1 confirm inactive.
`CCOC(=O)[C@]12CCCC3=C1N(CCC3)C(=O)[C@@H](CC(=O)N1CCCCC1)C2` gave ABHD4 inh inactive, PRMT1 FP inh inactive and SIAE inh inactive.
CCOC(=O)c1c(C)oc2cc(Cl)c(O)c(CN(C)C)c12 was read as ABHD4 inh inactive, HTRA1 inhibitor inactive, PRMT1 FP inh inactive, SIAE inh inactive and TCR CD3 inh inactive.
Screening CC(C)N(C)c1ncnc2c1ncn2[C@H]1CN(Cc2ccc(Cl)cc2)C[C@@H](CO)O1 returned ABHD4 inh inactive, PRMT1 FP inh inactive, SIAE inh inactive and TCR CD3 inh inactive.
`O=C(CCn1cccn1)Nc1ccc2c(c1)OCO2` gave ABHD4 inh inactive, HTRA1 inhibitor inactive, PRMT1 FP inh inactive, SIAE inh inactive and TCR CD3 inh inactive.
Oc1ccc(N=Nc2ccccc2)o1 was read as ABHD4 inh inactive, HTRA1 inhibitor inactive, PRMT1 FP inh 35, SIAE inh inactive, TCR CD3 inh inactive and PRMT1 confirm 49.
For CC1CC2=C(NC(=S)NC2c2ccc(F)cc2)/C(=C/c2ccc(F)cc2)C1 (stereo not given) the results were ABHD4 inh inactive, HTRA1 inhibitor inactive, PRMT1 FP inh 49, SIAE inh inactive, TCR CD3 inh inactive and PRMT1 confirm 22.
`Fc1ccccc1/C=C1\CCCC2=C1NC(=S)NC2c1ccccc1F` (stereo not given) gave ABHD4 inh inactive, HTRA1 inhibitor inactive, PRMT1 FP inh 38, SIAE inh inactive, TCR CD3 inh inactive and PRMT1 confirm inactive.
Screening CCCCc1c(O)nc(SCC(=O)c2ccccc2)n(-c2ccccc2OC)c1=O returned ABHD4 inh inactive, HTRA1 inhibitor inactive, PRMT1 FP inh 40, SIAE inh inactive, TCR CD3 inh inactive and PRMT1 confirm inactive.
For S=C(NCc1ccco1)Nc1cc(-c2ccccc2)[nH]n1 the results were ABHD4 inh inactive, HTRA1 inhibitor inactive, PRMT1 FP inh 32, SIAE inh inactive, TCR CD3 inh inactive and PRMT1 confirm 29.
`COc1cc(OC)c(C2CC(=O)N3CN(c4ccc(C)cc4)CSC3=C2C#N)cc1OC` (stereo not given) gave ABHD4 inh inactive, HTRA1 inhibitor inactive, PRMT1 FP inh 62.4, SIAE inh inactive, TCR CD3 inh inactive and PRMT1 confirm 92.9.
Cc1cccc(Nc2nc(N)nc(N)c2N=O)c1 was read as ABHD4 inh inactive, HTRA1 inhibitor inactive, PRMT1 FP inh inactive, SIAE inh inactive and TCR CD3 inh inactive.
For COc1ccc(N2CCCC2=O)cc1S(=O)(=O)N1CCOCC1 the results were ABHD4 inh inactive, HTRA1 inhibitor inactive, PRMT1 FP inh inactive, SIAE inh inactive and TCR CD3 inh inactive.
Screening CN(CC1CCCN(CCc2ccc(Cl)cc2)C1)C(=O)c1ccco1 (stereo not given) returned ABHD4 inh inactive, HTRA1 inhibitor inactive, PRMT1 FP inh inactive, SIAE inh inactive and TCR CD3 inh inactive.
`OC(c1ccccn1)(c1ccccn1)c1ccccn1` gave ABHD4 inh inactive, HTRA1 inhibitor inactive, PRMT1 FP inh inactive, SIAE inh inactive and TCR CD3 inh inactive.
For CN1CC=C2C(C#N)=C(N)C(C#N)(C#N)C(Cc3ccccc3)C2C1 (stereo not given) the results were ABHD4 inh inactive, HTRA1 inhibitor inactive, PRMT1 FP inh 45.5, SIAE inh inactive, TCR CD3 inh inactive and PRMT1 confirm inactive.
For COc1ccccc1NC(=O)OCCN1CCCC12CCC(c1ccccc1)CC2 (stereo not given) the results were ABHD4 inh inactive, PRMT1 FP inh inactive and SIAE inh inactive.
For O=C(CSc1ncccn1)c1ccccc1Br the results were ABHD4 inh inactive, HTRA1 inhibitor inactive, PRMT1 FP inh 57, SIAE inh inactive, TCR CD3 inh inactive and PRMT1 confirm 38.
`CCC(Oc1ccc(Br)cc1)C(=O)N1CCN(c2ncccn2)CC1` (stereo not given) gave ABHD4 inh inactive, HTRA1 inhibitor inactive, PRMT1 FP inh inactive, SIAE inh inactive and TCR CD3 inh inactive.
For COc1ccccc1OCCC(=O)NNC(=O)c1ccccc1F the results were ABHD4 inh inactive, HTRA1 inhibitor inactive, PRMT1 FP inh inactive, SIAE inh inactive and TCR CD3 inh inactive.
Screening O=C(NC1CCCCC1)C(c1ccccc1)n1c(=O)c(-c2ccco2)nc2ccccc21 (stereo not given) returned ABHD4 inh inactive, PRMT1 FP inh 28, SIAE inh inactive, TCR CD3 inh inactive and PRMT1 confirm 23.
COc1ccc(-n2ccnc(SCC(=O)NCc3ccccc3Cl)c2=O)cc1 was read as ABHD4 inh inactive, HTRA1 inhibitor inactive, PRMT1 FP inh 88, SIAE inh inactive, TCR CD3 inh inactive and PRMT1 confirm inactive.
Screening CCOC(=O)c1nc(C)n(-c2cc(OC)c(Cl)cc2Cl)n1 returned ABHD4 inh inactive, HTRA1 inhibitor inactive, PRMT1 FP inh inactive, SIAE inh inactive and TCR CD3 inh inactive.
